Assay results as given in ChEMBL document CHEMBL1147173, “Design, synthesis, inhibitory activity, and SAR studies of pyrrolidine derivatives as neuraminidase inhibitors” (Bioorg Med Chem, 2007).
Where a SMILES comes first, the peptide text is derived from it. [ ]: non-standard residue; d: D form. The star is where a group is joined. Hyp = O=C(O)[C@@H]1C[C@@H](O)CN1; Boc = CC(C)(C)OC(=O)*; NHOH = ON*

Target: Neuraminidase (Influenza A virus, UniProt B4URF0)
Assay: Inhibition of Influenza A virus type A H3N2 neuraminidase
In short: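 NA was taken from influenza A virus strains Yuefang 72-243 A and Jifang 90-15 A and prepared by the Laver method. The enzyme in 33 mmol/L MES (pH 3.5) was mixed with 4 mmol/L CaCl₂ and 20 µmol/L MUNANA (added solutions) and incubated for 10 min at 37 °C. The reaction was stopped with 14 mmol/L NaOH in 83% ethanol. Fluorescence was read at 360/450 nm with substrate blanks subtracted. IC50 came from percent inhibition versus concentration, with each point run in duplicate.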

Sequence of Neuraminidase (B4URF0 whole entry): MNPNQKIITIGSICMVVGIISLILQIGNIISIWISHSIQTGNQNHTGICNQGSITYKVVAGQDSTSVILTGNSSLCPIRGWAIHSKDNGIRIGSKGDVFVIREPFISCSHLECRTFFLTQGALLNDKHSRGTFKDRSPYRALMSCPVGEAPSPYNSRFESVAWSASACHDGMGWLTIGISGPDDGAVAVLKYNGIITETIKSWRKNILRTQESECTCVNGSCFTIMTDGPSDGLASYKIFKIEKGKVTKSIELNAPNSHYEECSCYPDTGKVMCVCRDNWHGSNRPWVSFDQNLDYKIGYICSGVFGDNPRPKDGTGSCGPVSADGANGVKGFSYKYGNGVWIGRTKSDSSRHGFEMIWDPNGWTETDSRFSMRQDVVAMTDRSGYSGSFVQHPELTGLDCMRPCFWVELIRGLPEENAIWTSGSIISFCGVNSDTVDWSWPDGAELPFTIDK

SMILES	IC50 (read-out: IC50) [µM]	IC50 (read-out: Log IC50 (converted)) [µM]
CC(C)[C@H](NC(=O)OC(C)(C)C)C(=O)N1C[C@H](O)C[C@H]1C(=O)NO (Boc-Val-[Hyp]-{NHOH})	6.09	17.8
CC(C)(C)OC(=O)N[C@@H](Cc1ccccc1)C(=O)N1C[C@H](O)C[C@H]1C(=O)NO (Boc-Phe-[Hyp]-{NHOH})	4.27	11
CC(C)[C@H](NC(=O)OC(C)(C)C)C(=O)N1C[C@H](O)C[C@H]1C(=O)O (Boc-Val-[Hyp]-OH)	4.63	14.1
CC(C)C[C@H](NC(=O)OC(C)(C)C)C(=O)N1C[C@@H](N)C[C@H]1C(=O)NO	6.13	17.4
O=C(NO)[C@@H]1C[C@@H](O)CN1C(=O)Cc1ccccc1Nc1c(Cl)cccc1Cl	8.54	20
CC(C)[C@H](NC(=O)OC(C)(C)C)C(=O)N1C[C@@H](N)C[C@H]1C(=O)O	4.29	13.2
COC(=O)[C@@H]1C[C@@H](N)CN1C(=O)[C@@H](N)CC(C)C	48	191
O=C(O)[C@@H]1C[C@@H](O)CN1C(=O)Cc1ccccc1Nc1c(Cl)cccc1Cl	19.8	49
CC(C)C[C@H](NC(=O)OC(C)(C)C)C(=O)N1C[C@H](O)C[C@H]1C(=O)NO (Boc-Leu-[Hyp]-{NHOH})	3.87	11
C[C@H](NC(=O)OC(C)(C)C)C(=O)N1C[C@@H](N)C[C@H]1C(=O)NO	12.6	40.7
C[C@H](NC(=O)OC(C)(C)C)C(=O)N1C[C@@H](N)C[C@H]1C(=O)O	15.8	53.7
CC(=O)N1C[C@H](O)C[C@@H]1C(=O)O	48.7	282
COC(=O)[C@@H]1C[C@H](N)CN1C(=O)[C@H](C)NC(=O)OC(C)(C)C	83.7	269
CC(C)(C)OC(=O)N[C@@H](Cc1ccccc1)C(=O)N1C[C@@H](N)C[C@H]1C(=O)NO	4.17	10.7
CC(C)C[C@H](NC(=O)OC(C)(C)C)C(=O)N1C[C@H](O)C[C@H]1C(=O)O (Boc-Leu-[Hyp]-OH)	11.5	33.9
CSCC[C@H](NC(=O)OC(C)(C)C)C(=O)N1C[C@@H](N)C[C@H]1C(=O)O	1.56	4.37
N[C@H]1C[C@@H](C(=O)NO)N(C(=O)Cc2ccccc2Nc2c(Cl)cccc2Cl)C1	3.57	8.51
CC(C)(C)OC(=O)N[C@@H](Cc1ccccc1)C(=O)N1C[C@H](O)C[C@H]1C(=O)O (Boc-Phe-[Hyp]-OH)	2.85	7.59
CC(C)(C)OC(=O)N[C@@H](Cc1ccccc1)C(=O)N1C[C@@H](N)C[C@H]1C(=O)O	2.4	6.46
CC[C@H](C)[C@H](NC(=O)OC(C)(C)C)C(=O)N1C[C@@H](N)C[C@H]1C(=O)O	2.71	7.94
CC[C@H](C)[C@H](NC(=O)OC(C)(C)C)C(=O)N1C[C@@H](N)C[C@H]1C(=O)NO	2.1	5.89
CC[C@H](C)[C@H](NC(=O)OC(C)(C)C)C(=O)N1C[C@H](O)C[C@H]1C(=O)NO (Boc-Ile-[Hyp]-{NHOH})	2.15	6.03
COC(=O)[C@@H]1C[C@@H](O)CN1C(=O)[C@H](C)NC(=O)OC(C)(C)C (Boc-Ala-[Hyp]-OMe)	90.8	288
N[C@H]1C[C@@H](C(=O)O)N(C(=O)Cc2ccccc2Nc2c(Cl)cccc2Cl)C1	16.2	39.8
